Results reported in paper PMC2818593 (Cancer prevention research (Philadelphia, Pa.), 2010).
“And” between values parts separate entries of the source, which are not always exact repeats. Identical values can stand only once. Like-named read-outs stand apart in the source and are kept apart here.

Columns and labels:
H4IIE cells = assay: GSH levels in H4IIE rat hepatoma cells; type: cell-based; conditions: 24 h
Method in brief: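 H4IIE rat hepatoma cells grown in MEM with 10% heat-inactivated FBS, non-essential amino acids and 1 mM pyruvate at 37 °C, 5% CO2. 3 × 10^6 cells exposed 24 h to 10–160 µM test compound (DMSO 0.5% final as control), then lysed in pH 7.0 phosphate/EDTA. Total GSH measured by enzymatic recycling on 1 µg protein (Bradford), expressed as fold over control. Two-sided tests, p < 0.05.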

[1] = Metabolism of ILG in the rat; type: in vivo; conditions: rat plasma after administration of ILG
[2] = test system: carcinogen-treated mouse mammary organ culture; conditions: at 10 µg/mL; cited from earlier work
[3] = test system: DMBA-induced mammary tumors; conditions: preliminary study, 5.0 g/kg diet, cited from earlier work
[4] = test system: DMBA-induced mammary tumors; assay: DMBA-induced mammary carcinogenesis in rats; type: in vivo
[5] = test system: glutathione S-transferase (GST); assay: GST activity in rat tissues after dietary ILG; type: in vivo; conditions: 10.0 g/kg diet; liver, colon, mammary gland
[6] = test system: QR-1 activity in mouse Hepa 1c1c7 cells; conditions: cited from earlier work
[7] = test system: quinone reductase-1 (QR-1); assay: QR-1 activity in rat tissues after dietary ILG; type: in vivo
[8] = Quantification of ILG in rat plasma and tissues by LC-MS-MS; type: in vivo
GSH = GSH level in rat tissues after dietary ILG; type: in vivo; conditions: 10.0 g/kg diet; liver, colon, mammary gland

O=c1cc(-c2ccc(Br)cc2)oc2ccccc12 [4'-Bromoflavone, reference compound]
GSH levels (H4IIE cells; H4IIE cells, 10 µM, positive control): significant increase in GSH levels

O=C(/C=C/c1ccc(O)cc1)c1ccc(O[C@@H]2O[C@H](C(=O)O)[C@@H](O)[C@H](O)[C@H]2O)cc1O [MG5, 4′-glucuronosylisoliquiritigenin]
relative abundance among the five glucuronides [1]: most abundant

O=C(/C=C/c1ccc(O)cc1)c1ccc(O)cc1O [ILG, 2′,4′,4-trihydroxychalcone]
inhibition in carcinogen-treated mouse mammary organ culture assay [2]: 76% | incidence of mammary tumors ([3]; after 120 days): little effect on the incidence of mammary tumors | tumor latency ([3]; one week prior and one week after DMBA): increased tumor latency | adverse effects [3]: no adverse effects were detected | tumor latency ([4]; 7.5 and 10 g/kg diet during the entire study): increased tumor latency | overall tumor incidence and multiplicity ([4]; 7.5 and 10 g/kg diet, after 84 days): increased the overall tumor incidence and multiplicity | body weight ([4]; between the different groups, 7.5 and 10 g/kg diet): no significant differences in body weight | GST activity [5]: significantly elevated only in the liver | CD, induction of QR-1 activity [6]: 2 µM | QR-1 activity ([7]; colon, end of in vivo study): significantly elevated | QR-1 activity ([7]; liver or mammary gland tissues): no significant induction | dose giving significant increase of total GSH (H4IIE cells; rat hepatoma cells): ≥ 80 µM | Concentration of ILG in liver tissue ([8]; 7.50 g/kg diet + DMBA): 2.56 ± 0.96 µg/g tissue | Concentration of ILG in mammary tissue ([8]; 7.50 g/kg diet + DMBA): 0.044 ± 0.014 µg/g tissue | Concentration of ILG in plasma ([8]; 7.50 g/kg diet + DMBA): 57.81 ± 19.65 ng/mL and 57.8 ± 19.6 ng/mL | Concentration of ILG in liver tissue ([8]; 10.0 g/kg diet): 3.25 ± 1.38 µg/g tissue | Concentration of ILG in mammary tissue ([8]; 10.0 g/kg diet): 0.094 ± 0.043 µg/g tissue | Concentration of ILG in plasma ([8]; 10.0 g/kg diet): 142.2 ± 35.9 ng/mL | Concentration of ILG in liver tissue ([8]; 10.0 g/kg diet + DMBA): 4.71 ± 1.64 µg/g tissue | Concentration of ILG in mammary tissue ([8]; 10.0 g/kg diet + DMBA): 0.084 ± 0.040 µg/g tissue | Concentration of ILG in plasma ([8]; 10.0 g/kg diet + DMBA): 134.6 ± 47.2 ng/mL | GSH levels (GSH): significantly elevated only in the liver
